Assay outcomes from PubChem.
Shown are actives, neighbours in structure and some others; about 1.3% of the full set was active somewhere.
RAD54 branch = inhibitors of human RAD54 branch migration | inhibition, % at 10.4 µM | 360,000 compounds, 0.14% hits | RAD54 Holliday junction branch migration, FAM/BHQ fluorescence | Q92698;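 active means mean normalized replicate activity at least 40 and at least half of replicates scoring 40 or more; inconclusive means only one of the two criteria met; inactive means mean below 40 and under half of replicates reaching 40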;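 further: 0% = median of neutral control wells and 100% = median of positive control wells; inhibitors cause a drop in the FAM fluorescence signal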
Target sequence (Q92698 whole entry, looked up): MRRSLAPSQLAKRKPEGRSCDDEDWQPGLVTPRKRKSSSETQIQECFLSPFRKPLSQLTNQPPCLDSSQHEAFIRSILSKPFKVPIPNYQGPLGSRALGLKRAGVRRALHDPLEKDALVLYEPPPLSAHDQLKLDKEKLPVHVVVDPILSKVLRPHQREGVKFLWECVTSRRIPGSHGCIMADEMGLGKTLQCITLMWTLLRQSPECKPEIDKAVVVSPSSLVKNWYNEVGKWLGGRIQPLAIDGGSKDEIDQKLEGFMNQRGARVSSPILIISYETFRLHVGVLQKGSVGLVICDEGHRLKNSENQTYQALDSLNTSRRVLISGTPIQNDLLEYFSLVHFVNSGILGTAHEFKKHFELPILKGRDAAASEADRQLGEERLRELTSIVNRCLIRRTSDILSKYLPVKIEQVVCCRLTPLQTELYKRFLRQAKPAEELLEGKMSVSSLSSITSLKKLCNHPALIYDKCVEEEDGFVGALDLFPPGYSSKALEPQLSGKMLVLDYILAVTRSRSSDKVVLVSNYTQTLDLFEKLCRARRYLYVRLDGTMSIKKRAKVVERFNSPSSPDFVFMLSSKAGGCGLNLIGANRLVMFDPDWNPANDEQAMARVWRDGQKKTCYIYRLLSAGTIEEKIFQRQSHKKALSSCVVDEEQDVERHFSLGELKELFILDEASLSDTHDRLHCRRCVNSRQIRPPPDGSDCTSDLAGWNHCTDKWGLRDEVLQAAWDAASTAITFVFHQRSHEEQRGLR
PAX8 inh HTS = PAX8 transcriptional activity inhibition; RMG-I TPO-luciferase reporter, SteadyGlo, 24 h; inhibition, % at 12.6 µM; 360,000 compounds, 1.2% hits; AID 652154;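 active means mean replicate inhibition at least 60% with every replicate also reaching 60%; inconclusive means only one of the two criteria is met; inactive means mean below 60% and not all replicates reaching 60%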;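 further: luciferase light reporting Pax8 driven TPO promoter activity; plate controls were median of neutral control wells for no effect and mitoxantrone controls for full effect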
FN deposit inh = fibronectin deposition inhibition | AH1F fibroblasts, Alexa488-fibronectin deposition fluorescence, overnight | inhibition, % at 12.6 µM | 350,000 compounds, 0.086% hits | AID 743247;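 active means mean inhibition across replicates of 30% or more, regardless of how many single replicates reach that level; inconclusive means mean under 30% yet at least half of replicates reach 30%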;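 further: positive control wells lacked labelled fibronectin entirely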
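Material: AH1F fibroblast monolayer depositing Alexa488-labelled fibronectin into matrix / Amount: 10000 AH1F cells per well / Signal: fluorescence 485/525 nm / Medium: DMEM, 2% serum / Compound: single dose, pinned / Incubation: 1 h cell adhesion before compound, then overnight fibronectin incubation / Reagent: Alexa488-FN, 24 nM final / Read-out: inhibition of fibronectin deposition signal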
RAD52 inh = RAD52 (human) annealing inhibition; 360,000 compounds, 0.46% hits; recombinant RAD52 DNA annealing, FRET fluorescence; inhibition, % at 18.7 µM; P43351;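 active means every replicate showing at least 50% inhibition; inconclusive means mean inhibition at least 50% but not in every replicate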
Numbers without * were called inactive.

`C[C@H]1CCC/C=C/[C@@H]2C[C@H](O)C[C@H]2[C@@H](O)/C=C/C(=O)O1` gave PAX8 inh HTS 119*, FN deposit inh 2 and RAD52 inh -10.
For O=c1c2ccccc2nc(/C=C/c2ccc([N+](=O)[O-])o2)n1-c1ccc(O)cc1 the results were PAX8 inh HTS 69*, FN deposit inh 1 and RAD52 inh -54.
`O=c1[nH]c2ccccc2n1C1CCN(C(c2cc3ccccc3o2)c2nnnn2Cc2ccccc2)CC1` (stereo not drawn) gave RAD54 branch 0, PAX8 inh HTS 108*, FN deposit inh 9 and RAD52 inh -47.
`CC12CCC3C(CCC4(O)CC(O)CCC34C=NO)C1(O)CCC2C1=COC(=O)C1` (stereo not drawn) gave PAX8 inh HTS 109*, FN deposit inh 10 and RAD52 inh 9.
Screening Cc1cccc(C)c1-n1nnnc1C(c1ccccc1OC(F)(F)F)N1CCC(n2c(=O)[nH]c3ccccc32)CC1 (stereo not drawn) returned RAD54 branch -4, PAX8 inh HTS 5 and RAD52 inh -13.
Screening C[C@]12CCC3C(CCC4=CC(O)CC[C@@]43/C=N/O)C1(O)CCC2C1=CC(=O)OC1 (stereo partly drawn) returned PAX8 inh HTS 109*, FN deposit inh -8 and RAD52 inh -14.
Screening CC1=C(O)C(=O)C=C2C1=CC=C1C2(C)CCC2(C)C3CC(C)(C(=O)O)CCC3(C)CCC12C (stereo not drawn) returned PAX8 inh HTS 119* and RAD52 inh -33.
For Cc1c2ccncc2c(C)c2c1[nH]c1ccccc12 the results were RAD54 branch 51* and FN deposit inh -4.
Screening O=C1N(CN2CCOCC2)c2ccccc2C1(O)c1c[nH]c2ccccc12 (stereo not drawn) returned RAD54 branch -2 and FN deposit inh -11.
Screening CCOc1ccc(NC(=O)c2ccc(NC(=O)COC(=O)Cc3ccccc3)cc2)cc1 returned PAX8 inh HTS -67, FN deposit inh 6 and RAD52 inh -13.
Screening CN1CCc2cc(O)cc3c2[C@H]1Cc1ccc(O)c(O)c1-3 returned RAD54 branch 39, PAX8 inh HTS inconclusive, FN deposit inh 4 and RAD52 inh 95*.
Screening COc1ccc2c(c1)/C(=C/c1cnc[nH]1)C(=O)N2 returned RAD54 branch 32, PAX8 inh HTS 79*, FN deposit inh 13 and RAD52 inh 6.
`Cc1cc(C)cc(N2C(=O)NC(=O)/C(=C\C=C\c3ccco3)C2=O)c1` gave PAX8 inh HTS 66*, FN deposit inh 2 and RAD52 inh -78.
FC(F)(F)/C(=N\P(=S)(N1CCOCC1)N1CCOCC1)N1CCOCC1 was read as RAD52 inh -9.
Screening CC(=O)N1Cc2cnnn2-c2ccccc2C1(C#N)Cc1ccccc1 (stereo not drawn) returned RAD54 branch 0, PAX8 inh HTS -5, FN deposit inh 3 and RAD52 inh -5.
For CN1CCN(c2ccc(C=O)cc2)CC1 the results were RAD54 branch -1, PAX8 inh HTS 4 and FN deposit inh 1.
For CC(C)C(NC(=O)C(C(C)C)N(C)C)C(=O)N(C)C(C(=O)N1CCCC1C(=O)N1CCCC1C(=O)NCc1ccccc1)C(C)C (stereo not drawn) the results were PAX8 inh HTS 76*, FN deposit inh -2 and RAD52 inh -6.
For O=C(Cc1ccccn1)N1CCCCN2[C@H](CO)[C@@H](c3ccc(-c4ccccc4F)cc3)[C@H]2C1 the results were RAD54 branch 2, PAX8 inh HTS -26 and RAD52 inh -6.
Screening O=C(c1c[nH]c2ccc(S(=O)(=O)N3CCC4(CC3)OCCO4)cc2c1=O)N1CCC2(CC1)OCCO2 returned PAX8 inh HTS -26 and RAD52 inh -9.
Screening CCN(CC)C(=O)COc1cc(C)cc2oc(=O)c3c(c12)CCCC3 returned RAD54 branch 2, PAX8 inh HTS 82*, FN deposit inh -1 and RAD52 inh 1.
CC1C(OC(=O)CCC(=O)NC(C)(C)CO)O[C@H]2OC3(C)CC[C@H]4[C@H](C)CCC1C24OO3 (stereo partly drawn) was read as RAD54 branch -18, PAX8 inh HTS 77*, FN deposit inh 0 and RAD52 inh -11.
Screening O=C1NC2C(O)C(O)C(O)C(O)C2c2cc3c(c(O)c21)OCO3 (stereo not drawn) returned PAX8 inh HTS 105*, FN deposit inh 5 and RAD52 inh -6.
`C[n+]1c(-c2ccccc2)c2cc(N)ccc2c2ccc(N)cc21` gave RAD54 branch 88*, PAX8 inh HTS 96*, FN deposit inh 21 and RAD52 inh 21.
COc1cc2c(c(OC)c1OC)-c1ccc(O)cc1[C@@H](NC(C)=O)CC2 was read as RAD54 branch -4, PAX8 inh HTS 90*, FN deposit inh -28 and RAD52 inh -9.
O=C(C1CC1)N1C[C@@H]2N[C@H](C1)[C@@H]2c1ccc(-c2ccncc2)cc1 was read as PAX8 inh HTS 85*, FN deposit inh 11 and RAD52 inh 9.
For COc1ccc(-n2nnnc2C(c2cccc(OC)c2OC)N2CCC(n3c(=O)[nH]c4ccccc43)CC2)cc1 (stereo not drawn) the results were RAD54 branch 11, PAX8 inh HTS 30, FN deposit inh -10 and RAD52 inh -14.
Screening Cc1cccc(C)c1-n1nnnc1C(c1cc2ccccc2o1)N1CCC(n2c(=O)[nH]c3ccccc32)CC1 (stereo not drawn) returned RAD54 branch -1, PAX8 inh HTS -23, FN deposit inh 5 and RAD52 inh -14.
`CC1CC(C)CC(C)C(O)C(C#N)=CC=CCC(C2CCCC2C(=O)O)OC(=O)CC(O)C(C)C1` (stereo not drawn) gave PAX8 inh HTS 102*, FN deposit inh 5 and RAD52 inh -10.
For CC12CC[C@H]3[C@@H](CCC4(O)C[C@H](O)CCC34/C=N/NC(=O)c3ccccc3Cl)C1(O)CCC2C1=CC(=O)OC1 (stereo partly drawn) the results were PAX8 inh HTS -16, FN deposit inh 1 and RAD52 inh 8.
Screening Cn1nnc(CC[N+](C)(C)C)n1 returned RAD54 branch -6, PAX8 inh HTS -6, FN deposit inh 5 and RAD52 inh -17.
COC(=O)C1=C(C(=O)OC)C2OC1c1cc3ccccc3cc12 was read as PAX8 inh HTS 109* and RAD52 inh -12.
